Published values from different studies.
≈ marks a conversion by molar mass, not a printed value.

SMILES	organism	test	system	setting	measurement	value
COc1ccc(N=Nc2c(N)nn3c(-c4ccco4)cc(-c4ccc(OCc5ccccc5)cc4)nc23)cc1	Saccharomyces cerevisiae	microbial killing, broth dilution	ATCC9763		MFC	125 mg/L (≈ 242 µM)
O=[N+]([O-])C1=Cc2ccccc2OC1c1cccc(Br)c1 (stereo not drawn)	Leishmania tropica	parasite growth	THP-1	72 h, intracellular, amastigote	IC50	171 mg/L
CCOC(=O)C1=C(CN2CCC[C@H]2C(=O)Nc2ccc(B(O)O)cc2)NC(c2nccs2)=N[C@@H]1c1ccc(F)cc1Br	Hepatitis B virus	viral replication, inhibitor, qPCR	HepDES19	72 h	EC50	33.3 µM
C[C@@H]1[C@H](O)[C@@H](C)/C=C/C=C/C=C/C=C/C=C/C=C/C=C/[C@H](O[C@@H]2O[C@H](C)[C@@H](O)[C@H](N)[C@@H]2O)C[C@@H]2O[C@](O)(C[C@@H](O)C[C@@H](O)[C@H](O)CC[C@@H](O)C[C@@H](O)CC(=O)O[C@H]1C)C[C@H](O)[C@H]2C(=O)O	Leishmania tropica	parasite growth	J774.A1	72 h, intracellular, amastigote	IC50	27.9 µM
CCOC(=O)C1=C(CN2CCC(C(=O)Nc3ccccc3B3OC(C)(C)C(C)(C)O3)C2)NC(c2nccs2)=NC1c1ccc(F)cc1Br (stereo not drawn)	Hepatitis B virus	viral replication, inhibitor, qPCR	HepDES19	72 h	EC50	3.17 µM
O=[N+]([O-])C1=Cc2ccccc2OC1c1cccc(OCc2ccc(Cl)cc2)c1 (stereo not drawn)	Leishmania tropica	parasite growth	THP-1	72 h, intracellular, amastigote	IC50	149 mg/L
CNC(=S)NN=Cc1ccc(OC)cc1	Leishmania tropica	parasite growth	J774.A1	72 h, intracellular, amastigote	IC50	22.7 µM
O=[N+]([O-])C1=Cc2ccccc2OC1c1ccc(F)cc1 (stereo not drawn)	Leishmania tropica	parasite growth	THP-1	72 h, intracellular, amastigote	IC50	147 mg/L
COc1ccc(C=NNC(=S)Nc2cccnc2)cc1OC	Leishmania tropica	parasite growth, MTT		72 h, promastigote	IC50	> 1000 µM
Nc1nn2c(-c3ccco3)cc(-c3ccc(OCc4ccccc4)cc3)nc2c1N=Nc1ccc(F)cc1	Saccharomyces cerevisiae	microbial killing, broth dilution	ATCC9763		MFC	62.5 mg/L (≈ 124 µM)
Cc1ccc(COc2ccc(C3Oc4ccccc4C=C3[N+](=O)[O-])cc2)cc1 (stereo not drawn)	Leishmania tropica	parasite growth	THP-1	72 h, intracellular, amastigote	IC50	150 mg/L
CCOC(=O)C1=C(CN2CCC(C(=O)Nc3ccc(B(O)O)cc3)C2)NC(c2nccs2)=NC1c1ccc(F)cc1Br (stereo not drawn)	Hepatitis B virus	viral replication, inhibitor, qPCR	HepDES19	72 h	EC50	0.5 µM
CNC(=S)NN=Cc1ccc([N+](=O)[O-])cc1	Leishmania tropica	parasite growth, MTT		72 h, promastigote	IC50	240 µM
Cc1ccc(-c2cc(-c3ccc(OCc4ccccc4)cc3)nc3c(N=Nc4ccc(F)cc4)c(N)nn23)cc1	Saccharomyces cerevisiae	microbial growth, broth dilution	ATCC9763		MIC	62.5 mg/L (≈ 118 µM)
O=[N+]([O-])C1=Cc2ccccc2OC1c1ccc(Cl)cc1 (stereo not drawn)	Leishmania tropica	parasite growth	THP-1	72 h, intracellular, amastigote	IC50	155 mg/L
CCOC(=O)C1=C(CN2CCC[C@@H]2C(=O)Nc2cccc(B(O)O)c2)NC(c2nccs2)=N[C@@H]1c1ccc(F)cc1Br	Hepatitis B virus	viral replication, inhibitor, qPCR	HepDES19	72 h	EC50	2.6 µM
Cc1ccc(COc2cccc(C3Oc4ccccc4C=C3[N+](=O)[O-])c2)cc1 (stereo not drawn)	Leishmania tropica	parasite growth	THP-1	72 h, intracellular, amastigote	IC50	162 mg/L

SMILES	organism	test	system	setting	measurement	value
CNC(=S)NN=Cc1ccc(C)cc1	Leishmania tropica	parasite growth	J774.A1	72 h, intracellular, amastigote	IC50	452 µM
O=[N+]([O-])C1=Cc2ccccc2OC1c1ccc(OCc2ccc(F)cc2)cc1 (stereo not drawn)	Leishmania tropica	parasite growth	THP-1	72 h, intracellular, amastigote	IC50	181 mg/L
CNC(=S)NN=Cc1ccc(F)cc1	Leishmania tropica	parasite growth	J774.A1	72 h, intracellular, amastigote	IC50	762 µM
COc1ccc(N=Nc2c(N)nn3c(-c4ccc(C)cc4)cc(-c4ccc(OCc5ccccc5)cc4)nc23)cc1	Saccharomyces cerevisiae	microbial killing, broth dilution	ATCC9763		MFC	125 mg/L (≈ 231 µM)
CCOC(=O)C1=C(CN2CCN(Cc3cccc(B(O)O)c3)CC2)NC(c2nccs2)=NC1c1ccc(F)cc1Br (stereo not drawn)	Hepatitis B virus	viral replication, inhibitor, qPCR	HepDES19	72 h	EC50	1.27 µM
COc1ccc(N=Nc2c(N)nn3c(-c4ccc(Cl)cc4Cl)cc(-c4ccc(OCc5ccccc5)cc4)nc23)cc1	Saccharomyces cerevisiae	microbial growth, broth dilution	ATCC9763		MIC	125 mg/L (≈ 210 µM)
CCOC(=O)C1=C(CN2CCC(C(=O)Nc3cccc(B4OC(C)(C)C(C)(C)O4)c3)C2)NC(c2nccs2)=NC1c1ccc(F)cc1Br (stereo not drawn)	Hepatitis B virus	viral replication, inhibitor, qPCR	HepDES19	72 h	EC50	0.87 µM
C[C@@H]1[C@H](O)[C@@H](C)/C=C/C=C/C=C/C=C/C=C/C=C/C=C/[C@H](O[C@@H]2O[C@H](C)[C@@H](O)[C@H](N)[C@@H]2O)C[C@@H]2O[C@](O)(C[C@@H](O)C[C@@H](O)[C@H](O)CC[C@@H](O)C[C@@H](O)CC(=O)O[C@H]1C)C[C@H](O)[C@H]2C(=O)O	Saccharomyces cerevisiae	microbial growth, broth dilution	BY4742	48 h	MIC	0.25 mg/L (≈ 0.271 µM)
Cc1ccc(N=Nc2c(N)nn3c(-c4ccc(Cl)cc4Cl)cc(-c4ccc(OCc5ccccc5)cc4)nc23)cc1	Saccharomyces cerevisiae	microbial killing, broth dilution	ATCC9763		MFC	125 mg/L (≈ 216 µM)
CNC(=S)NN=Cc1ccc(OC)c(OC)c1	Leishmania tropica	parasite growth	J774.A1	72 h, intracellular, amastigote	IC50	454 µM
CCOC(=O)C1=C(CN2CCN(Cc3ccc(B(O)O)cc3)CC2)NC(c2nccs2)=NC1c1ccc(F)cc1Br (stereo not drawn)	Hepatitis B virus	viral replication, inhibitor, qPCR	HepDES19	72 h	EC50	0.97 µM
S=C(NN=Cc1ccc(Br)cc1)Nc1cccnc1	Leishmania tropica	parasite growth	J774.A1	72 h, intracellular, amastigote	IC50	475 µM
CC(=O)N1CCN(c2ccc(OCC3COC(Cn4ccnc4)(c4ccc(Cl)cc4Cl)O3)cc2)CC1 (stereo not drawn)	Saccharomyces cerevisiae	microbial growth, broth dilution	ATCC9763		MIC	1.95 mg/L (≈ 3.67 µM)
O=[N+]([O-])C1=Cc2ccccc2OC1c1ccc(OCc2ccc(Cl)cc2)cc1 (stereo not drawn)	Leishmania tropica	parasite growth	THP-1	72 h, intracellular, amastigote	IC50	142 mg/L
Cc1ccc(N=Nc2c(N)nn3c(-c4ccc(C)cc4)cc(-c4ccc(OCc5ccccc5)cc4)nc23)cc1	Saccharomyces cerevisiae	microbial growth, broth dilution	ATCC9763		MIC	62.5 mg/L (≈ 119 µM)
OC(Cn1cncn1)(Cn1cncn1)c1ccc(F)cc1F	Saccharomyces cerevisiae	microbial growth, broth dilution	BY4742	48 h	MIC	8 mg/L (≈ 26.1 µM)
